Source: ChEMBL document CHEMBL5608261, “Pharmacophore Establishment and Optimization of Saturated 1,6-Naphthyridine-Fused Quinazolinones that Inhibit Meningoencephalitis-Causing Naegleria fowleri” (J Med Chem, 2024)
In brackets after ≈: the same amount, converted by molar mass.

Key:
Naegleria fowleri = assay: Anti-ameobic activity against Naegleria fowleri Nf69 (ATCC 30215) trophozoites assessed as inhibition of amoeba growth incubated for 48 hrs by CellTiter-Glo assay; type: functional, organism-based
Procedure, shortened: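 Axenic Nf69 trophozoites were seeded at 1 × 10^4 cells/mL in Nelson's complete medium with 10% heat-inactivated FBS. Compound was added at 20 to 0.375 μM (lower ranges for very potent compounds), with vehicle controls, for 48 h at 37 °C and 5% CO2. CellTiter-Glo luminescence gave % growth inhibition versus controls, and triplicate means were fitted to dose–response curves for EC50.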

[1] = Selectivity index, ratio of CC50 for cytotoxicity against human SH-SY5Y cells to EC50 for anti-amoebic activity against Naegleria fowleri Nf69 (ATCC 30215) assessed as inhibition of amoeba growth; type: toxicity, cell-based; settings: for selectivity ratio: SH-SY5Y cells, read-out: Ratio CC50/EC50
SH-SY5Y = assay: Cytotoxicity against human SH-SY5Y cells assessed as reduction in cell viability incubated for 72 hrs by CellTiter-Glo assay; type: toxicity, cell-based; settings: sh-sy5y, 72 h
Procedure, shortened: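 SH-SY5Y cells at 2000 per well attached overnight at 37 °C. Compound from 20 mM DMSO stocks was added in triplicate as a dose series starting at 20 μM, with doxorubicin as positive control.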

[2] = Kinetic solubility of compound at pH 7.4 incubated for 24 hrs by HPLC analysis; type: physicochemical; settings: buffer, pH 7.4, read-out: Kinetic_solubility
[3] = Metabolic stability in CD-1 mouse liver microsomes assessed as half-life incubated for 60 mins by LC-MS/MS analysis; type: ADME, Microsome; settings: 1 h
Procedure, shortened: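 Half-life measured in CD-1 mouse liver microsomes with NADPH over a 60 min exposure.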

[4] = Naegleria fowleri, Nf69 (ATCC 30215), 48 h

SMILES	CC50 (SH-SY5Y)	EC50 (Naegleria fowleri; [4])	other results
COc1cc2nc3n(c(=O)c2cc1Cl)CC[C@@H]1[C@@H]3CCCN1CC(C)C	> 20 µM	–	EC50 (Naegleria fowleri): 620 nM; Ratio CC50/EC50 [1]: > 32.3
CN1CCC[C@H]2c3nc4ccc(C(F)(F)F)cc4c(=O)n3CC[C@@H]21	–	4300 nM	selectivity ratio [1]: > 4.7
CN1CCC[C@H]2c3nc4ccc(Cl)cc4c(=O)n3CC[C@@H]21	–	4000 nM	selectivity ratio [1]: > 5
COc1cc2nc3n(c(=O)c2cc1Cl)CC[C@H]1[C@H]3CCCN1CC(C)C	1 µM	27 nM	solubility kinetic at 24 h [2]: 2.6 µM (≈ 0.977 µg/mL); selectivity ratio [1]: 38
CN1CCC[C@H]2c3nc4cc(Cl)c(Cl)cc4c(=O)n3CC[C@@H]21	–	2600 nM	selectivity ratio [1]: > 7.7
COc1cc2nc3n(c(=O)c2cc1Cl)CC[C@@H]1[C@@H]3CCCN1CC(C)C (racemic)	1.8 µM	–	EC50 (Naegleria fowleri): 170 nM; Ratio CC50/EC50 [1]: 10.6
Cc1ccc2nc3n(c(=O)c2c1)CC[C@@H]1[C@@H]3CCCN1C (racemic)	–	3100 nM	–
Cc1cccc2nc3n(c(=O)c12)CC[C@@H]1[C@@H]3CCCN1C (racemic)	> 20 µM	> 10000 nM	–
CN1CCC[C@H]2c3nc4cccc(Cl)c4c(=O)n3CC[C@H]21 (racemic)	–	> 10000 nM	–
CN1CCC[C@H]2c3nc4cc(Cl)c(C(F)(F)F)cc4c(=O)n3CC[C@H]21 (racemic)	> 20 µM	270 nM	–
CN(C)CC(=O)N1CCC[C@@H]2c3nc4cc(Cl)c(Cl)cc4c(=O)n3CC[C@H]21 (racemic)	> 20 µM	720 nM	–
O=C(N1CCOCC1)N1CCC[C@@H]2c3nc4cc(Cl)c(Cl)cc4c(=O)n3CC[C@H]21 (racemic)	> 20 µM	> 10000 nM	–
COc1cc2nc3n(c(=O)c2cc1Cl)CC[C@@H]1[C@@H]3CCCN1C (racemic)	> 20 µM	430 nM	–
O=c1c2cc(Cl)c(Cl)cc2nc2n1CC[C@@H]1[C@@H]2CCCN1Cc1cnccn1 (racemic)	> 20 µM	50 nM	–
O=C(C1CCOCC1)N1CCC[C@@H]2c3nc4cc(Cl)c(Cl)cc4c(=O)n3CC[C@H]21 (racemic)	> 20 µM	> 10000 nM	–
CC(C)N1CCC[C@@H]2c3nc4cc(Cl)c(Cl)cc4c(=O)n3CC[C@H]21 (racemic)	> 20 µM	40 nM	t1/2 [3]: 41.1 min
CN1CCC[C@@H]2c3nc4cc(F)ccc4c(=O)n3CC[C@H]21 (racemic)	> 20 µM	> 10000 nM	–
COc1ccc2c(=O)n3c(nc2c1)[C@@H]1CCCN(C)[C@@H]1CC3 (racemic)	–	1800 nM	–
CN1CCC[C@H]2c3nc4cc(Cl)c(Cl)cc4c(=O)n3CC[C@H]21 (racemic)	–	260 nM	–
Cc1ccc2nc3n(c(=O)c2c1)CC[C@@H]1[C@H]3CCCN1C (racemic)	> 20 µM	2800 nM	–
O=c1c2cc(Cl)c(Cl)cc2nc2n1CC[C@H]1NCCC[C@H]21 (racemic)	> 20 µM	1600 nM	–

SMILES	CC50 (SH-SY5Y)	EC50 (Naegleria fowleri; [4])	other results
CN1CCC[C@@H]2c3nc4cc(Cl)ccc4c(=O)n3CC[C@H]21 (racemic)	> 20 µM	6000 nM	–
COc1cc(Cl)cc2c(=O)n3c(nc12)[C@H]1CCCN(C)[C@@H]1CC3 (racemic)	> 20 µM	> 10000 nM	–
CC(C)OCCN1CCC[C@@H]2c3nc4cc(Cl)c(Cl)cc4c(=O)n3CC[C@H]21 (racemic)	> 20 µM	0.4 nM	t1/2 [3]: 9.8 min
COc1cc2nc3n(c(=O)c2cc1C#N)CC[C@@H]1[C@@H]3CCCN1C (racemic)	> 20 µM	3800 nM	–
O=c1c2cc(Cl)c(Cl)cc2nc2n1CC[C@@H]1[C@@H]2CCCN1Cc1ccccn1 (racemic)	> 20 µM	2530 nM	–
COc1ccc2nc3n(c(=O)c2c1)CC[C@@H]1[C@H]3CCCN1C (racemic)	> 20 µM	> 10000 nM	–
CN1CCC[C@@H]2c3nc4cnccc4c(=O)n3CC[C@H]21 (racemic)	–	> 10000 nM	–
Cc1cccc2nc3n(c(=O)c12)CC[C@@H]1[C@H]3CCCN1C (racemic)	–	> 10000 nM	–
COc1ccc2nc3n(c(=O)c2c1)CC[C@@H]1[C@@H]3CCCN1C (racemic)	–	7300 nM	–
O=c1c2cc(Cl)c(Cl)cc2nc2n1CC[C@@H]1[C@@H]2CCCN1Cc1ccncc1 (racemic)	> 20 µM	480 nM	–
O=c1c2cc(Cl)c(Cl)cc2nc2n1CC[C@@H]1[C@@H]2CCCN1CC1CCOCC1 (racemic)	> 20 µM	7 nM	t1/2 [3]: 67.2 min
CN1CCC[C@@H]2c3nc4cc(-c5ccccc5)c(Cl)cc4c(=O)n3CC[C@H]21 (racemic)	9.4 µM	2100 nM	–
COc1cc(Cl)cc2c(=O)n3c(nc12)[C@@H]1CCCN(C)[C@@H]1CC3 (racemic)	–	> 10000 nM	–
COc1cc2nc3n(c(=O)c2cc1Cl)CC[C@@H]1[C@H]3CCCN1C (racemic)	–	380 nM	–
CN1CCC[C@@H]2c3nc4cc(C(F)(F)F)ccc4c(=O)n3CC[C@H]21 (racemic)	–	990 nM	–
CN1CCC[C@H]2c3nc4cnccc4c(=O)n3CC[C@H]21 (racemic)	–	> 10000 nM	–
CN1CCC[C@H]2c3nc4cc(F)ccc4c(=O)n3CC[C@H]21 (racemic)	–	> 10000 nM	–
CN1CCC[C@@H]2c3nc4cccc(Cl)c4c(=O)n3CC[C@H]21 (racemic)	> 20 µM	> 10000 nM	–
CN1CCC[C@H]2c3nc4ccc(C#N)cc4c(=O)n3CC[C@H]21 (racemic)	> 20 µM	2100 nM	–
CN1CCC[C@@H]2c3nc4cc(Cl)c(C(F)(F)F)cc4c(=O)n3CC[C@H]21 (racemic)	–	340 nM	–
CC(C)CN1CCC[C@@H]2c3nc4cc(Cl)c(Cl)cc4c(=O)n3CC[C@H]21 (racemic)	> 20 µM	7 nM	t1/2 [3]: 19.7 min

SMILES	CC50 (SH-SY5Y)	EC50 (Naegleria fowleri; [4])	other results
O=c1c2cc(Cl)c(Cl)cc2nc2n1CC[C@@H]1[C@@H]2CCCN1Cc1ccccc1 (racemic)	> 20 µM	720 nM	–
CN1CCC[C@H]2c3nc4ccc(Cl)cc4c(=O)n3CC[C@H]21 (racemic)	–	2200 nM	–
CN1CCC[C@@H]2c3nc4ccc(C#N)cc4c(=O)n3CC[C@H]21 (racemic)	–	670 nM	–
CN(C)C(=O)CN1CCC[C@@H]2c3nc4cc(Cl)c(Cl)cc4c(=O)n3CC[C@H]21 (racemic)	> 20 µM	300 nM	–
CN1CCC[C@H]2c3nc4ccc(C(F)(F)F)cc4c(=O)n3CC[C@H]21 (racemic)	–	950 nM	–
CN1CCC[C@H]2c3nc4cc(C(F)(F)F)ccc4c(=O)n3CC[C@H]21 (racemic)	> 20 µM	6900 nM	–
O=c1c2cc(Cl)c(Cl)cc2nc2n1CC[C@@H]1[C@@H]2CCCN1CC1CC1 (racemic)	4.8 µM	2 nM	t1/2 [3]: 18.3 min; selectivity ratio [1]: 2400
O=C(c1ccccc1)N1CCC[C@@H]2c3nc4cc(Cl)c(Cl)cc4c(=O)n3CC[C@H]21 (racemic)	> 20 µM	> 10000 nM	–
CN1CCC[C@@H]2c3nc4ccc(F)cc4c(=O)n3CC[C@H]21 (racemic)	> 20 µM	> 10000 nM	–
CN(C)CCN1CCC[C@@H]2c3nc4cc(Cl)c(Cl)cc4c(=O)n3CC[C@H]21 (racemic)	8 µM	180 nM	selectivity ratio [1]: 44
CN1CCC[C@@H]2c3nc4ccccc4c(=O)n3CC[C@H]21 (racemic)	> 20 µM	> 10000 nM	–
CN1CCC[C@H]2c3nc4cc(-c5ccccc5)c(Cl)cc4c(=O)n3CC[C@H]21 (racemic)	> 20 µM	3400 nM	–
CN1CCC[C@H]2c3nc4ccccc4c(=O)n3CC[C@H]21 (racemic)	–	> 10000 nM	–
CC(C)(C)C(=O)N1CCC[C@@H]2c3nc4cc(Cl)c(Cl)cc4c(=O)n3CC[C@H]21 (racemic)	> 20 µM	> 10000 nM	–
CN1CCC[C@H]2c3nc4cc(Cl)ccc4c(=O)n3CC[C@H]21 (racemic)	–	> 10000 nM	–
O=c1c2cc(Cl)c(Cl)cc2nc2n1CC[C@@H]1[C@@H]2CCCN1Cc1cccnc1 (racemic)	> 20 µM	0.2 nM	t1/2 [3]: 21.9 min
COCCN1CCC[C@@H]2c3nc4cc(Cl)c(Cl)cc4c(=O)n3CC[C@H]21 (racemic)	10 µM	23 nM	t1/2 [3]: 17 min; selectivity ratio [1]: 435
COc1ccc2c(=O)n3c(nc2c1)[C@H]1CCCN(C)[C@@H]1CC3 (racemic)	> 20 µM	1500 nM	–
CC(C)NCCN1CCC[C@@H]2c3nc4cc(Cl)c(Cl)cc4c(=O)n3CC[C@H]21 (racemic)	6.4 µM	130 nM	selectivity ratio [1]: 49
CN1CCC[C@H]2c3nc4ccc(F)cc4c(=O)n3CC[C@H]21 (racemic)	–	> 10000 nM	–
